Screening results: PubChem, The Scripps Research Institute Molecular Screening Center
Sampled rows, rich in hits. Any-hit rate of the full collection: about 2%.
TDP2 absorb = TDP2 (human) inhibition, absorbance primary screen; recombinant TDP2, T5PNP hydrolysis, p-nitrophenol absorbance 415 nm; 370,000 compounds, 0.34% hits; inhibition, % at 12.8 µM;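 active means inhibition above the mean of all tested compounds plus 3 SD, set per campaign, cut at about 25% in these data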
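System – recombinant human TDP2 · Quantity – TDP2 enzyme at 120 nM final · Doses – single concentration, 12.8 µM nominal, with 1% DMSO · Incubation – 2 h at 37 °C · Measured by – epi absorbance of p-nitrophenol freed from T5PNP by hydrolysis · Read-out – % inhibition relative to enzyme-containing and enzyme-free wells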
PAD4 FP inh = blocks human protein arginine deiminase 4 | inhibition, % at 6.36 µM | recombinant PAD4, RCA probe fluorescence polarization | 330,000 compounds, 0.41% hits | AID 485272;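 active means percent inhibition above a cutoff equal to the mean of all tested compounds plus 3 SD, cut at about 15% in these data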
mABHD4 FP = inhibitors of mouse ABHD4 | Q8VD66 | purified mABHD4, FP-Rh probe fluorescence polarization | inhibition, % at 8.92 µM | 370,000 compounds, 0.54% hits;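 active means inhibition exceeding the mean over every tested compound plus 3 SD, cut at about 30% in these data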
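assay system = mABHD4 protein | compound dosing = single nominal dose of 8.92 µM, 0.89% DMSO final | read-out basis = percent inhibition of probe binding, normalized to plate controls | schedule = Enzyme–compound pre-incubation 45 min, then probe 60 min, both 25 °C | detection = fluorescence polarization, excitation 525 nm, emission 598 nm, BODIPY TMR filters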
TCR CD3 inh = human TCR-CD3 binding inhibition; TAMRA-labeled TCR probe fluorescence, biochemical; inhibition, % at 9.4 µM; 360,000 compounds, 0.37% hits; in the data active means inhibition above about 19%;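 further: recombinant mutant TCR 2C K166C tagged with TAMRA read by polarization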
SIAE primary = human SIAE inhibition, primary screen. SIAE FP-Rh probe binding, fluorescence polarization. inhibition, % at 9.66 µM. AID 1053197. 370,000 compounds, 0.69% hits. Q9HAT2;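 active means inhibition above a cutoff: mean of compounds within the control limits plus 3 SD of those, cut at about 17% in these data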
Target sequence (Q9HAT2 whole entry, looked up): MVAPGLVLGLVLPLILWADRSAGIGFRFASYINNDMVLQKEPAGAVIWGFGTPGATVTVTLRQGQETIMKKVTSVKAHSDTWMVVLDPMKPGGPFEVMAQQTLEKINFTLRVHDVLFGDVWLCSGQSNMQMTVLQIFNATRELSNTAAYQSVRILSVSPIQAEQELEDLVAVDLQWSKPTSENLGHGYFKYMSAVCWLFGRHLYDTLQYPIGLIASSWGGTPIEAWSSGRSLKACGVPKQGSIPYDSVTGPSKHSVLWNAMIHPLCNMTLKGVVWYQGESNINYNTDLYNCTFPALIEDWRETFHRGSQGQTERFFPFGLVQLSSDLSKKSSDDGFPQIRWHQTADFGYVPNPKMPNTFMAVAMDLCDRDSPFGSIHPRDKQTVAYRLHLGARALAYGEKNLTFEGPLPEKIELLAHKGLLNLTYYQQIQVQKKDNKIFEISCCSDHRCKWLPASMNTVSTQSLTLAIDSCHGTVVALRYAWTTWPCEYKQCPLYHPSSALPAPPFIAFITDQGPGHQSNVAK
HTRA1 inh = inhibitors of human serine peptidase HTRA1 | inhibition, % at 5.96 µM | Q92743 | 340,000 compounds, 0.5% hits | AID 504803 | recombinant HTRA1, FP-rhodamine activity-based probe, fluorescence polarization; in the data active means inhibition above about 36%
mABHD4 conf = ABHD4 (mouse) inhibition, FP confirmation | 1,800 compounds, 55% hits | inhibition, % at 8.92 µM | shares compounds with mABHD4 FP | AID 720658 | purified mABHD4, FP-Rh probe fluorescence polarization;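 active means mean inhibition across replicates above the hit cutoff set in the primary screen, cut at about 30% in these data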
A number is an active result; n = inactive; x = no result given.

SMILES | TDP2 absorb | PAD4 FP inh | mABHD4 FP | TCR CD3 inh | SIAE primary | HTRA1 inh | mABHD4 conf
CCOc1ccc(C(=O)Nc2nc3ccccc3[nH]2)cc1OCC | n | n | 35 | n | n | n | 40
Cc1ccc(C)c(N2CCN(C(=O)c3ccc4nc(-c5ccco5)c(-c5ccco5)nc4c3)CC2)c1 | n | n | 41.7 | n | n | n | n
COc1ccc(S(=O)(=O)N2CCOCC2)cc1NC(=O)COC(=O)C1CC2CCCC(C1)C2=O (centres undefined) | n | n | n | n | n | n | x
O=C(N/N=C/c1ccc(OCc2ccc(F)cc2)cc1)c1ccccc1 | n | n | n | n | n | n | x
COc1ccc(CN(CCN2CCOCC2)C(=O)c2ccc(F)cc2F)cc1OC | n | x | n | x | n | x | x
COc1cc(C(=O)OCc2csc(CC(=O)Nc3ccccc3C)n2)ccc1OCC(C)C | n | x | 42.9 | n | n | n | n
CCC(C)Nc1nc(-c2cccc(OC)c2O)nc2ccccc12 (centres undefined) | n | n | 33.9 | n | n | n | 36.6
OC(c1ccccc1)c1ccncc1 (centres undefined) | n | n | n | n | n | n | x
Nc1cccc2[nH]c(=O)c3ccccc3c12 | n | x | 31 | n | n | n | n
COc1ccc(-c2nn(-c3ccccc3)cc2/C=C2/SC(=S)N(CCC(=O)O)C2=O)cc1 | n | n | n | n | n | n | x
CC[n+]1ccc(/C=C2\Sc3ccccc3N2CCCS(=O)(=O)[O-])c2ccccc21 | n | n | n | n | n | n | x
COc1ccc(S(=O)(=O)N2CCCCCC2)cc1NC(=O)CCCOc1ccccc1 | n | n | n | n | n | n | x
CCCCNC(=O)C1(NC(=O)Nc2ccc(C)cc2)CCCCC1 | n | n | n | n | n | x | x
Cc1ccc(NC(=O)CN(C)C(=O)Cc2c(Cl)cccc2Cl)cc1 | n | n | n | n | n | n | x
CCCCCCCCCCOC(=O)Cn1c(COc2ccc(Cl)cc2)[n+](C)c2ccccc21 | n | n | 35.2 | n | n | n | 54.7
CCOC(=O)CN1C(=O)CSc2ccc(S(=O)(=O)N3CCCC3)cc21 | n | n | 35.2 | n | n | n | n
O=C1OC(/C(=C\Nc2cc(Cl)ccc2O)[N+](=O)[O-])c2ccccc21 (centres undefined) | n | n | 42.0 | n | n | n | n
O=C(OCc1cn(Cc2ccccc2)nn1)N1CCCC1 | n | x | n | x | n | x | x
CC(=O)c1sc(Nc2ccc(Oc3ccccc3)cc2)nc1C | n | x | n | n | n | x | x
CC(C)(c1ccccc1)c1ccc(OCC(O)CNC2CCN(Cc3ccccc3)CC2)cc1 (centres undefined) | n | n | 31.6 | n | n | n | 36.2
CCNc1cc(=O)n(C)c(=O)n1C | n | n | n | n | n | n | x
COc1cc(C)nc(N2CCC(C(=O)NCC3CCCO3)CC2)n1 (centres undefined) | n | n | n | n | n | n | x
COc1ccc(OC)c(N2Cc3cc(C)c(C)cc3C2)c1 | n | n | 30 | n | n | n | 36
COc1ccc(NS(=O)(=O)c2cc(N)ccc2N2CCCC2)cc1 | n | n | 39 | n | n | n | 32
CCOC(=O)N1CCN(c2cc(NCCO)c([N+](=O)[O-])c3nonc23)CC1 | n | n | n | n | n | n | x
SMILES | TDP2 absorb | PAD4 FP inh | mABHD4 FP | TCR CD3 inh | SIAE primary | HTRA1 inh | mABHD4 conf
CCc1nc2ccc(C(=O)Nc3ccc(C(N)=O)cc3)cn2c1N(CCC(C)C)CCN(C)C | n | x | n | n | n | x | x
CCC(C)C(=O)Nc1nc(C)c(-c2csc(Nc3cc(OC)ccc3OC)n2)s1 (centres undefined) | n | n | 38 | n | n | n | 62
CCCCNc1c(-c2cccc(-c3ccc(OC)cc3)c2)nc2ccc(C)cn12 | n | n | 30.1 | n | n | n | 35.4
COc1ccc(-c2nc(N/N=C(\C)c3ccc(O)cc3)c3ccccc3n2)cc1 | n | n | 32 | n | n | n | n
CNC[C@@H](CC1CCCCC1)NC[C@H](CC(C)C)NCCc1cccc(C(F)(F)F)c1 | n | n | 31.1 | n | n | n | 51.5
Cc1ccc(-c2ccccc2)n1-c1ccc(C(=O)O)cc1 | n | n | 36 | n | n | n | n
O=C(c1cccs1)C1CCN(c2ncnc3sccc23)CC1 | n | x | n | x | n | x | x
CN(C)c1ccc(O)c2c1CC1CC3[C@@H](N(C)C)C(=O)C(C(N)=O)C(=O)[C@]3(O)C(=O)C1C2=O (some centres undefined) | n | n | 61 | n | n | n | n
Cc1c(C(=O)O)cccc1-n1c(C)cc(/C=N/Nc2ccc([N+](=O)[O-])cn2)c1C | n | n | 30 | n | n | n | 48
Cc1csc(=O)n1CCC(=O)OCC(=O)Nc1cc([N+](=O)[O-])ccc1Cl | n | n | 56 | n | n | n | n
Cc1ccc(OCc2nnc(SCC(=O)Nc3ccc4c(c3)OCO4)n2Cc2ccco2)cc1 | n | x | n | x | n | x | x
Clc1ccc2c(NCc3ccccn3)ccnc2c1 | n | n | n | n | n | n | x
O=C(Nc1ccccc1F)Nc1cccc2ccc(O)cc12 | n | n | 31 | n | n | n | 43
Cc1nc2ccc(NC(=O)c3ccc(F)cc3Cl)cc2c(=O)[nH]1 | n | x | n | x | n | x | x
Cc1ccc(C=Nc2ccccc2C(N)=O)o1 | n | n | n | n | n | n | x
CCOc1cc2c3c(c1)C(C)=CC(C)(C)N3C(=O)C2=O | n | n | n | n | n | n | x
Cc1ccc(Nc2nc(NCCO)c3ccccc3n2)cc1C | n | n | 35 | n | n | n | 78
CN(C(=O)Cn1cnc2ccccc2c1=O)C1CCS(=O)(=O)C1 (centres undefined) | n | n | 50 | n | n | n | n
Cc1ccc(NC(=S)NNC(=O)c2cnccn2)cc1 | n | x | 52 | x | n | x | 59
CC(NS(=O)(=O)c1ccc2c(c1)OCCO2)c1ccccc1 (centres undefined) | n | n | n | n | n | n | x
Cc1ccc(S(=O)(=O)/N=C2/NC(=O)/C(=C\c3ccco3)S2)cc1 | n | n | 31.8 | n | n | n | n
CCN(C(=O)c1cccc(NC(=O)c2ccccc2)c1)C1CCCCC1 | n | n | n | n | n | n | x
CCOC(=O)c1ccc2c(c1)C1C=CCC1C(C(=O)O)N2 (centres undefined) | x | n | x | x | x | x | x
Cc1ccc(S(=O)(=O)N2CCOCC2)cc1C(=O)NC(=S)N1CC(C)OC(C)C1 (centres undefined) | n | n | n | n | n | n | x
Cc1cc(C(=O)O)ccc1-n1c(C)cc(/C=C(/C#N)C(=O)Nc2ccccc2)c1C | n | n | 46 | n | n | x | n
O=C1/C(=C/c2ccco2)SC(=S)N1C1CCS(=O)(=O)C1 (centres undefined) | n | n | n | n | n | n | x
CCCCCCCCCCOC(=O)Cn1c(COc2ccccc2)[n+](C)c2ccccc21 | n | n | 30.4 | n | n | n | 33.1
COCCCOc1cc(NCc2ccccc2)c2ncn(C(C)C)c2c1 | n | n | n | n | n | n | x
